Common to all, as to assay type: cell-based
For test [1], the target named is T1, Adenosine receptor A1 (Homo sapiens) (UniProt P30542).
T1 sequence (whole entry): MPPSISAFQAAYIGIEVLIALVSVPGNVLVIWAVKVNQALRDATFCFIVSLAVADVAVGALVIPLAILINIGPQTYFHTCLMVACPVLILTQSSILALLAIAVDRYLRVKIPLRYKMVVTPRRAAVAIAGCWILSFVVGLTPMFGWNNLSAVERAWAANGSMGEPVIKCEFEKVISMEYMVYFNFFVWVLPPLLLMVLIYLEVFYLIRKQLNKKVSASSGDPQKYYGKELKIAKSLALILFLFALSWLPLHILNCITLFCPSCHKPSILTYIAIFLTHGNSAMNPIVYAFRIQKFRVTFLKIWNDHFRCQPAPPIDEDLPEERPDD
The test can be described thus: Displacement of [3H]DPCPX from human A1 receptor expressed in CHO-A1 cells at 10 uM incubated for 60 mins by scintillation counting method based radioligand competitive binding assay. An outline of the steps:
(§1)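 CHO-A1 membranes, 15 μg protein, in 20 mM Hepes, 100 mM NaCl, 10 mM MgCl2, 2 UI/ml adenosine deaminase, pH 7.4. Radioligand 2 nM [3H]DPCPX; nonspecific binding with 10 μM (R)-PIA. Incubated 25 °C for 60 min, filtered, counted, in duplicate. Screen at 10 μM; compounds >80% inhibition tested at 6 concentrations (10 nM–100 μM), Ki by Cheng-Prusoff.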
A general note: Loss of bound radioactivity is the signal in a displacement assay; it reports binding, not function.

The target of test [2] is T2, Adenosine receptor A2a (Homo sapiens, UniProt P29274). The test can be described thus: Displacement of [3H]ZM241385 from human A2A receptor expressed in HeLa-A2A cells at 10 uM incubated for 30 mins by scintillation counting method based radioligand competitive binding assay. An outline of the steps:
(§2)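 Uses HeLa-A2A membranes, 10 µg protein, buffer 50 mM Tris-HCl, 1 mM EDTA, 10 mM MgCl2, 2 UI/mL adenosine deaminase, pH 7.4. 3 nM [3H]ZM241385; nonspecific with 50 µM NECA. 30 min at 25 °C, GF/C filtration, duplicate wells. Screened at 10 μM; if >80% inhibition, 6 concentrations 10 nM–100 μM, Ki by Cheng-Prusoff.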

Test [3] addresses T3, Adenosine receptor A2b (Homo sapiens) (UniProt P29275).
T3 sequence (whole entry): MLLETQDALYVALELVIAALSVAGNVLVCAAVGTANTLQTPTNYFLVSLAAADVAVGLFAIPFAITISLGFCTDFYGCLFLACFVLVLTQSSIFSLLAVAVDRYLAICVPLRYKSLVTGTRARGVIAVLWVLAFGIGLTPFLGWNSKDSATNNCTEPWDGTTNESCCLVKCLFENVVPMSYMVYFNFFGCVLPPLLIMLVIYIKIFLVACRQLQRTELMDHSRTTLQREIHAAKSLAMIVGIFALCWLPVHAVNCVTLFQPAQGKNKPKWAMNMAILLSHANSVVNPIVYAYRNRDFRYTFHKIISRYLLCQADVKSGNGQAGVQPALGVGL
The test can be described thus: Displacement of [3H]DPCPX from human A2B receptor expressed in HEK-293-A2B cells at 10 uM incubated for 30 mins by scintillation counting method based radioligand competitive binding assay. The method in brief:
(§3)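 HEK-293-A2B membranes, 18 μg protein, in 50 mM Tris-HCl, 1 mM EDTA, 10 mM MgCl2, 0.1 mM benzamidine, 10 µg/mL bacitracin, 2 UI/mL adenosine deaminase, pH 6.5. Tracer 35 nM [3H]DPCPX; 400 μM NECA defines nonspecific binding. 25 °C for 30 min, GF/C filtration, duplicates. Single-point 10 μM screen, then 6-point curves (10 nM–100 μM), Cheng-Prusoff Ki.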

For test [4], the target named is T4, Adenosine receptor A3 (Homo sapiens) (UniProt P0DMS8).
T4 sequence (whole entry): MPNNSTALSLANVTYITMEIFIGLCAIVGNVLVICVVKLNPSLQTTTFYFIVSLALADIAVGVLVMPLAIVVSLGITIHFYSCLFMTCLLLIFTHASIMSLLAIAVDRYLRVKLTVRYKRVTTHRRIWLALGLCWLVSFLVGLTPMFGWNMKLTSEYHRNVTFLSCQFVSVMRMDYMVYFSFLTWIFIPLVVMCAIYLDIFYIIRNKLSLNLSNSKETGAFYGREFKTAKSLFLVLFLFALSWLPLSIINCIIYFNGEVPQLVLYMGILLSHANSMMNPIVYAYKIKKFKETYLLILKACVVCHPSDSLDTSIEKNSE
The test can be described thus: Displacement of [3H]NECA from human A3 receptor expressed in HeLa-A3 cells at 10 uM incubated for 180 mins by scintillation counting method based radioligand competitive binding assay. An outline of the steps: (§4)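 Membranes of HeLa-A3 cells (90 μg protein) in 50 mM Tris-HCl, 1 mM EDTA, 5 mM MgCl2, 2 UI/mL adenosine deaminase, pH 7.4, with 30 nM [3H]NECA. Nonspecific: 100 μM (R)-PIA. 180 min at 25 °C, GF/B filtration, triplicates, scintillation counting. 10 μM single-point inhibition; >80% actives run at 6 concentrations (10 nM–100 μM), pKi via Cheng-Prusoff.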

The target in the next test is T5, Adenosine receptor A1 (Homo sapiens, UniProt P30542).
T5 sequence (P30542 whole entry): T1 sequence (whole entry)
The test can be described thus: Displacement of [3H]DPCPX from human A1 receptor expressed in CHO-A1 cells incubated for 60 mins by scintillation counting method based radioligand competitive binding assay. The method in brief: as §1

For another test, the target named is T6, Adenosine receptor A3 (Homo sapiens, UniProt P0DMS8).
T6 sequence (P0DMS8 whole entry): T4 sequence (whole entry)
The test can be described thus: Displacement of [3H]NECA from human A3 receptor expressed in HeLa-A3 cells incubated for 180 mins by scintillation counting method based radioligand competitive binding assay. An outline of the steps:
as §4

The target of the next test is T7, Adenosine receptor A2b (Homo sapiens, UniProt P29275).
T7 sequence (P29275 whole entry): T3 sequence (whole entry)
The test can be described thus: Displacement of [3H]DPCPX from human A2B receptor expressed in HEK-293-A2B cells incubated for 30 mins by scintillation counting method based radioligand competitive binding assay. An outline of the steps:
as §3

Test [5] has as its target T2, Adenosine receptor A2a. The test can be described thus: Displacement of [3H]ZM241385 from human A2A receptor expressed in HeLa-A2A cells incubated for 30 mins by scintillation counting method based radioligand competitive binding assay. The method in brief: as §2

T2 sequence (P29274 whole entry): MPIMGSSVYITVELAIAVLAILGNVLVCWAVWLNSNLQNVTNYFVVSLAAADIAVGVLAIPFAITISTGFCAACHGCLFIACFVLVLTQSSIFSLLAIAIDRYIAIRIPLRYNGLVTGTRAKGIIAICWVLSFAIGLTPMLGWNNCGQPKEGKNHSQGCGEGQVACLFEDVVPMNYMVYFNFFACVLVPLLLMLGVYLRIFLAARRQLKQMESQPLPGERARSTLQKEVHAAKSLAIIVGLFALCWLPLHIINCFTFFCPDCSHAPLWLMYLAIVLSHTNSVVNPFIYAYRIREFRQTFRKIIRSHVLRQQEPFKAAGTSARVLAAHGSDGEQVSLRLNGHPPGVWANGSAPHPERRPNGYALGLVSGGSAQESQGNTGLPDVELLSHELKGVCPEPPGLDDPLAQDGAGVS

Broadly, the inhibition is the change of the read-out against control, counted positive when it falls. One may read the Ki as a measure of affinity in units of concentration, obtained from inhibition or displacement. As for `CN1CCN(c2nc(-c3ccc(Cl)c(Cl)c3)nc3[nH]cnc23)CC1`, the inhibition in test [1] was above 80%; on Adenosine receptor A2a [2] it was 12%; in test [3], 24.1%; in test [4], above 80%. Moreover, the Ki on Adenosine receptor A1 is 631 nM; on Adenosine receptor A3, 39.8 nM.

For the compound `Cn1cnc2c(N3CCCCC3)nc(-c3cccc(O)c3)nc21`, the inhibition in test [1] is 78.5%; on Adenosine receptor A2a [2], 54.8%; in test [3], 29.3%; in test [4] it was 49.1%.

Turning to `Cn1cnc2c(N3CCCCC3)nc(-c3ccccc3Cl)nc21`, the inhibition in test [1] amounted to 35.2%; at Adenosine receptor A2a [2], 36.4%; in test [3], 32.7%; in test [4] it was 2.1%.

Take `CN1CCN(c2nc(-c3cccc(Cl)c3)nc3c2ncn3C)CC1`: the inhibition is 45.7% in test [1], 21% on Adenosine receptor A2a [2], 19.2% in test [3] and 38.3% in test [4].

Turning to `Clc1cccc(-c2nc(N3CCCCC3)c3nc[nH]c3n2)c1`, the inhibition in test [1] was above 80%; at Adenosine receptor A2a [2], 43.5%; in test [3] it was above 80%; in test [4], above 80%. In addition, the Ki was 50.1 nM on Adenosine receptor A1, 1000 nM at Adenosine receptor A2b and 39.8 nM on Adenosine receptor A3.

`CN1CCN(c2nc(-c3ccc(Cl)cc3)nc3[nH]cnc23)CC1`: the inhibition is above 80% in test [1], 15.9% at Adenosine receptor A2a [2], 6.2% in test [3] and above 80% in test [4]. Also, the values for the Ki on Adenosine receptor A1 and on Adenosine receptor A3 were 398 nM and 39.8 nM, respectively.

In the case of `Oc1ccc(-c2nc(N3CCCCC3)c3nc[nH]c3n2)cc1`, the inhibition (in test [1]; at Adenosine receptor A2a [2]; in test [3]; in test [4]) was above 80% in each case. Also, the Ki on Adenosine receptor A1 is 10 nM; on Adenosine receptor A2a [5], 100 nM; at Adenosine receptor A2b, 79.4 nM; at Adenosine receptor A3, 39.8 nM.

Turning to `CN1CCN(c2nc(-c3ccccc3O)nc3c2ncn3C)CC1`, the inhibition was above 80% in test [1], 59.6% at Adenosine receptor A2a [2], 36% in test [3] and 15.3% in test [4]. On Adenosine receptor A1, this compound showed a Ki of 631 nM.

On to `CN1CCN(c2nc(-c3ccc(Cl)c(C(F)(F)F)c3)nc3[nH]cnc23)CC1`, for which the inhibition in test [1] is 52.4%; on Adenosine receptor A2a [2] it was 32%; in test [3] it was 25.1%; in test [4], above 80%. This compound showed an inhibitory constant (Ki) on Adenosine receptor A3 of 794 nM.

`CN1CCN(c2nc(-c3cccc(O)c3)nc3c2ncn3C)CC1`: the inhibition in test [1] was 27.1%; on Adenosine receptor A2a [2], 4.2%; in test [3], 47.8%; in test [4], 63.8%.

For `Clc1ccc(-c2nc(N3CCCCC3)c3nc[nH]c3n2)cc1Cl`, the inhibition is 24.1% in test [1], 7% on Adenosine receptor A2a [2], 0.7% in test [3] and above 80% in test [4]. This compound showed a Ki at Adenosine receptor A3 of 79.4 nM.

Turning to `Clc1ccc(Cl)c(-c2nc(N3CCCCC3)c3nc[nH]c3n2)c1`, the inhibition in test [1] was 1.4%; on Adenosine receptor A2a [2], 21%; in test [3], 12.1%; in test [4], above 80%. On Adenosine receptor A3, this compound gave a Ki of 200 nM.

With `CN1CCN(c2nc(-c3ccc(O)cc3)nc3[nH]cnc23)CC1`, the inhibition in test [1] is above 80%; on Adenosine receptor A2a [2], 37%; in test [3] it was 53%; in test [4] it was 48%. Moreover, on Adenosine receptor A1, the affinity corresponds to a Ki of 398 nM.

Turning to `CN1CCN(c2nc(-c3cccc(O)c3)nc3[nH]cnc23)CC1`, the inhibition was above 80% in test [1], 1% at Adenosine receptor A2a [2], 27% in test [3] and above 80% in test [4]. In addition, the Ki on Adenosine receptor A1 is 158 nM; at Adenosine receptor A3, 501 nM.

On to `Cn1cnc2c(N3CCCCC3)nc(-c3cccc(Cl)c3)nc21`, for which the inhibition in test [1] came to 22.4%; at Adenosine receptor A2a [2] it was 17%; in test [3], 24.2%; in test [4], 6.1%.

For the compound `CN1CCN(c2nc(-c3cc(Cl)ccc3Cl)nc3[nH]cnc23)CC1`, the inhibition was above 80% in test [1], 9.1% on Adenosine receptor A2a [2], 13% in test [3] and above 80% in test [4]. The results for the inhibition constant (Ki) on Adenosine receptor A1 and on Adenosine receptor A3 were 2510 nM and 251 nM, respectively.

Turning to `Cn1cnc2c(N3CCCCC3)nc(-c3cccc(O)c3O)nc21`, the inhibition in test [1] is 17.2%; at Adenosine receptor A2a [2], 24.1%; in test [3] it was 26%; in test [4], 33.7%.

Turning to `Cn1cnc2c(N3CCCCC3)nc(-c3cc(Cl)ccc3Cl)nc21`, the inhibition in test [1] was 13.2%; on Adenosine receptor A2a [2], 2.4%; in test [3], 31%; in test [4], 5.4%.

For `Cn1cnc2c(N3CCCCC3)nc(-c3ccccc3O)nc21`, the inhibition in test [1] turned out to be 50.5%; at Adenosine receptor A2a [2] it was 74.8%; in test [3], 30.2%; in test [4] it was 20%.

For the compound `CN1CCN(c2ncnc3[nH]cnc23)CC1`, the inhibition in test [1] is 9.2%; at Adenosine receptor A2a [2], 19.1%; in test [3], 14%; in test [4] it was 26.9%.

With `CN1CCN(c2nc(-c3ccc(Cl)c(Cl)c3)nc3c2ncn3C)CC1`, the inhibition in test [1] turned out to be 65.2%; at Adenosine receptor A2a [2], 25%; in test [3] it was 28.3%; in test [4], 35.3%.

On to `CN1CCN(c2nc(-c3cccc(Cl)c3)nc3[nH]cnc23)CC1`, for which the inhibition in test [1] is above 80%; at Adenosine receptor A2a [2], 52.7%; in test [3], 29.9%; in test [4], above 80%. Further, the inhibition constant (Ki) at Adenosine receptor A1 is 79.4 nM; on Adenosine receptor A3, 100 nM.
